The list is not random: actives were taken first. Their share in the collection is about 1.9%.
ARFGAP1 inhibitor = inhibitors of rat ARFGAP1; Arfgap1-stimulated ARF1 GTP hydrolysis, GDP FP detection; AID 651572; 360,000 compounds, 0.26% hits; inhibition, % at 16.5 µM; Q62848;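 active means inhibition above a per-plate limit, mean inhibition of low control wells plus 3 SD, cut at about 25% in these data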;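 further: 0% = DMSO wells with enzyme and 100% = wells lacking Arfgap1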
Target sequence (Q62848 1-136 limits assumed): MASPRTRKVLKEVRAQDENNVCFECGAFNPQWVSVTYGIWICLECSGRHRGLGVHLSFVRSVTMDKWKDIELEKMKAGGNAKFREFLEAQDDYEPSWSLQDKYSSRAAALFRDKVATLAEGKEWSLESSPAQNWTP
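material = rat Arfgap1 catalytic domain, aa 1-136 | also added = human ARF1(Δ1-17)-GTP substrate | compound dosing = one concentration, 16.5 µM, DMSO 1.26% | times = GTP hydrolysis reaction 2 h at 25 °C | measured by = FP, GDP Alexa 633 tracer displaced from anti-GDP antibody, 620/688 nm | evaluation = percent inhibition of Arfgap1-stimulated GTP hydrolysis | replication = single well per compound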
ASAP1 inh = inhibitors of human ASAP1 ArfGAP activity; Q9ULH1; ASAP1-stimulated ARF1 GTP hydrolysis, GDP FP detection; inhibition, % at 16.5 µM; 360,000 compounds, 0.19% hits; AID 624377; in the data active means inhibition above about 25%;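 further: 0% = vehicle with enzyme and substrate and 100% = no enzyme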
Target sequence (Q9ULH1 325-724 limits assumed): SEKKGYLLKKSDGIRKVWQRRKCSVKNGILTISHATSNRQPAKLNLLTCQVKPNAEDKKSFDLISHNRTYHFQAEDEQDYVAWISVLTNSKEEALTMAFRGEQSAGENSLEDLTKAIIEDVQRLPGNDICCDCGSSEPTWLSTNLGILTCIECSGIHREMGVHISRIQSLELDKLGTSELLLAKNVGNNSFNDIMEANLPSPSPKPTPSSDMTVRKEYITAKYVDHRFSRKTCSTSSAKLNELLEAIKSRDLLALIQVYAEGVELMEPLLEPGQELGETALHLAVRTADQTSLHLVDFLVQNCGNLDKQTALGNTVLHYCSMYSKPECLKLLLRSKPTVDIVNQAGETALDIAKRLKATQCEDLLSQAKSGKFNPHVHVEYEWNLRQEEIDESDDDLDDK
PLCg1 inh = blocks human PLC-gamma1 enzyme activity; 370,000 compounds, 0.84% hits; inhibition, % at 12.2 µM; purified PLC-gamma1, fluorogenic substrate, fluorescence; AID 720700; in the data active means inhibition above about 9.5%
PLC-beta3 inh = PLC-beta3 (human) inhibition, primary screen | Q01970 | Purified PLC-beta3, fluorogenic substrate, fluorescence | inhibition, % at 12.2 µM | 370,000 compounds, 0.18% hits | AID 720704; in the data active means inhibition above about 11%;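 further: 0% = median of compound wells on plate and 100% = full blocker control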
HGIII-sPLA2 inh = Inhibits HGIII-sPLA2 liposome hydrolysis, primary screen. Q9NZ20. QFRET BODIPY PC-A2 liposome hydrolysis, fluorescence. 370,000 compounds, 0.56% hits. inhibition, % at 12.2 µM;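 active means inhibition above mean plus 3 SD of compounds lying within the high and low control bounds, cut at about 19% in these data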;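 further: 0% = median of test compound wells and 100% = no enzyme DMSO wells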
hGIII sPLA2 conf = human GIII-sPLA2 inhibition, confirmation; AID 743280; 2,000 compounds, 34% hits; recombinant hGIII-sPLA2, BODIPY PC-A2 QFRET fluorescence; inhibition, % at 12.2 µM; shares compounds with HGIII-sPLA2 inh;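 active means mean inhibition across triplicates above the hit cutoff set in the earlier primary screen, cut at about 19% in these data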;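 further: 0% = enzyme with DMSO and 100% = DMSO wells lacking enzyme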
535nm interf = 535nm fluorescence interference, HGIII-sPLA2 counter-screen; shares compounds with HGIII-sPLA2 inh; BODIPY FL product fluorescence interference, QFRET; inhibition, % at 12.2 µM; 2,000 compounds, 8.5% hits;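 active means average inhibition above the solvent-only control mean plus 3 SD, cut at about 6% in these data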;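 further: 0% = DMSO with substrate plus product and 100% = DMSO with substrate alone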
535nm interf DR = interferes with 535nm fluorescence in dose response counter-screen; BODIPY FL product fluorescence interference, cell-free; AID 743455; IC50, µM; 240 tested, under 10 active; shares compounds with HGIII-sPLA2 inh;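 active means IC50 at or below 10 µM; inactive means IC50 above 10 µM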
Numbers without * were called inactive; / = not tested or not shown.

SMILES	ARFGAP1 inhibitor	ASAP1 inh	PLCg1 inh	PLC-beta3 inh	HGIII-sPLA2 inh	hGIII sPLA2 conf	535nm interf	others
O=S1(=O)CC(N2CCCC2)CN1 (stereo not given)	/	/	-1	3	5	/	/
C=CCSc1nc(N)c(NC(=O)c2ccco2)c(=O)[nH]1	-3	0	2	2	1	/	/
COc1ccc(NC(=O)CSc2ccc(-c3ccccn3)nn2)cc1OC	1	6	1	-3	19*	-1	-27
O=C(CCc1ccccc1)N[C@H]1[C@@H](OC(=O)c2cccnc2)CCC[C@@]12C(=O)N(Cc1ccccc1)c1ccccc12	/	/	6	5	-2	/	/
Cc1ccc2c(c1)C1CS(=O)(=O)N(Cc3ccc(F)cc3)CN1C2 (stereo not given)	/	/	-9	-11	2	/	/
O=C(Nc1nc(-c2ccccn2)cs1)c1cc2ccccc2o1	-9	11	-57	-53	31*	19*	-4
CCCn1c(NC(=O)c2ccccc2)nc(Cc2ccccc2)c1Cc1ccccc1	/	/	-8	-16	7	/	/
Cc1cccc(NC(=O)C2CCCN2C(=O)Oc2ccccc2)c1 (stereo not given)	4	10	9	-3	5	/	/
C=CCN(Cc1ccc2c(c1)OCO2)C(C#CCCCC)C(C)C (stereo not given)	/	/	1	3	2	/	/
CCOC1=CC2=C(C(=O)C(Cl)=CC2=O)[C@@H]2CN(S(=O)(=O)c3ccc(C)cc3)[C@@H](c3ccccc3)[C@H]12	7	13	1	-5	31*	69*	11*
CCOC(=O)C(=O)N/N=C/c1ccc(F)cc1	6	-17	0	-5	-1	/	/
C=CCN1[C@@H](C)COc2cccc(N3CCSCC3)c2S1(=O)=O	/	/	1	-2	10	/	/
COCc1[nH]nc2c1C(c1ccc(C)cc1)NC2=O (stereo not given)	5	6	6	6	7	/	/
O=c1ccn(Cc2ccccc2)c2ccccc12	-4	-1	0	3	1	/	/
CCCCC(=O)NC(c1ccccc1OC)c1ccc2cccnc2c1O (stereo not given)	-8	-4	-9	-15	31*	28*	-11	535nm interf DR=>122
O=C(CCc1ccccc1)N[C@H]1[C@H](OC(=O)c2cnccn2)CCC[C@]12C(=O)N(Cc1ccccc1)c1ccccc12	/	/	2	-4	11	/	/
C=CCn1c(SCC(=O)C(C)(C)C)nnc1-c1ccc(Cl)cc1	/	/	1	0	-17	/	/
CN(C)c1ccc(Nc2ccc([N+](=O)[O-])cn2)cc1	-3	10	8	2	39*	44*	6.5*
COc1cc(C(=O)Nc2ccncc2)cc(OC)c1OC	3	-14	5	-4	21*	-3	-8
CN(C(=O)CNC(=O)c1ccccc1OCC(=O)Nc1ccc(Br)cc1)c1ccccc1	/	/	2	4	-21	/	/
CCC(C)NC(=O)c1ccc(NC(=O)C2=C(C)OCCS2)cc1 (stereo not given)	3	7	7	-2	21*	-1	-7
Cc1ccccc1NC(=O)N(C)[C@H]1C[C@H]2c3[nH]c4c(-c5ccccc5)cccc4c3CCN2C[C@H]1[C@H](C)O	/	/	-41	-51	-3	/	/
O=C(c1ccccc1)N1CCC(Oc2cccnc2)CC1	/	/	1	0	1	/	/
CNc1nc(-c2ccccc2)nc(-c2ccc(OC)cc2)c1C#N	-9	-13	0	2	0	/	/
CCCC(=O)NC(c1ccc(Cl)cc1)c1ccc2cccnc2c1O (stereo not given)	12	-4	-11	-22	22*	24*	-5
SMILES	ARFGAP1 inhibitor	ASAP1 inh	PLCg1 inh	PLC-beta3 inh	HGIII-sPLA2 inh	hGIII sPLA2 conf	535nm interf	others
COc1ccc(-c2cc(C(F)(F)F)nc(SCC(=O)NCc3cnn(C)c3C)n2)cc1OC	20	1	-263	-286	24*	0	-14
CCCCCC[C@@H](CC)CN(C(=O)Oc1ccccc1)c1ccccc1	/	/	2	-1	12	/	/
O=C(/C=C/c1cccnc1)c1ccc(O)cc1	13	5	2	-5	22*	4	-7
O=C(Cn1c(CO)nc2ccccc21)NCc1ccc2c(c1)OCO2	2	-3	2	-7	-4	/	/
CCCCSc1nnc(-c2ccc(C)cc2)c2ccccc12	5	-16	1	0	24*	-1	-11
O=[N+]([O-])c1ccc(O)c(N=Cc2sc3ccccc3c2O)c1	4	10	-2	-12	26*	36*	4	535nm interf DR=>122
COC(=O)[C@H](CC(C)C)N(CCCc1cn(Cc2ccccc2)nn1)S(=O)(=O)c1ccccc1Br	/	/	5	9	-26	/	/
CCCN1C(=O)/C(=C2/C=Cc3ccccc3N2CC)SC1=S	7	-1	9	0	21*	51*	13*
N#CC(C(=S)Nc1ccccc1)c1nc2ccccc2[nH]1 (stereo not given)	5	-11	-95	-127	28*	3	7.4*
CCN(CC)S(=O)(=O)c1cccc(C(=O)N/N=C/c2cccc(O)c2O)c1	8	8	-16	-31	23*	12	4
CCOc1ccccc1C(=O)NN1C(=O)C2CCCCC2C1=O (stereo not given)	9	-11	0	-1	22*	-2	-2
O=C(CNc1cccc(Cl)c1)NNC(=S)NCc1ccccc1	0	8	-1	-7	27*	32*	-1	535nm interf DR=>122
CCC(/C=C1\Sc2ccc(OC)cc2N1CC)=C\c1sc2ccc(OC)cc2[n+]1CCCS(=O)(=O)[O-]	24	14	4	-4	7	/	/
Cc1ccc(-n2c(SCC(=O)Nc3ccccc3-c3ccccc3)nnc2-c2ccccc2)cc1	/	/	-1	3	-7	/	/
O=C(c1cnccn1)N1CCN(c2ccccc2)CC1	0	-13	-1	1	15	/	/
O=C(NNC(=S)Nc1cccc(Cl)c1)c1ccccc1OC(F)F	6	-5	-7	-7	25*	43*	2	535nm interf DR=>122
COc1ccc(/C=N/NC(N)=S)cc1	-5	-7	5	-11	21*	2	-9
COc1ccc(-n2c(Cc3cccs3)nnc2SCC(=O)Nc2cccc3ccccc23)cc1	/	/	0	3	-28	/	/
COc1ccc(CCNC(=O)c2cnc3ccccn3c2=O)cc1	11	0	-25	-37	21*	-5	-4
COc1ccc(-c2nc(=S)[nH][nH]2)cc1	6	1	0	0	3	/	/
